In ChEMBL document CHEMBL1121389, “Mono- and diaryl-2-quinuclidinylcarbinols with local anesthetic and antiarrhythmic activity” (1980):

Tests used:
Cavia porcellus = assay: Local anesthetic activity using modification of the guinea pig intracutaneous wheal method.; type: functional
Outline: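 Guinea pigs, four per test. Each animal received four intracutaneous injections: propranolol standard at 0.6 and 0.2%, test high dose 0.6-2% and low dose 0.2-0.67%. Wheals marked. Skin pricked with a 23-gauge needle six times inside and six times outside the wheal every 5 min up to 30 min. Activity expressed relative to propranolol with 95% confidence limits.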

Canis familiaris [1] = assay: Heart rate of the dog was measured after drug administration to dogs; type: functional, Canis lupus familiaris
Outline: (§1)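 Dogs anesthetized with pentobarbital 35 mg/kg. Ouabain given iv at 40 μg/kg, then 20 μg/kg 30 min later, then 10 μg/kg every 15 min until ventricular tachycardia persisted. About 20 min after the last ouabain dose, compound given iv over 3 min, starting at 5 mg/kg. Further 5 or 10 mg/kg doses given at 15-min intervals, up to 15 or 20 mg/kg, until sinus rhythm returned. Dogs observed 2 h.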

Canis familiaris [2] = assay: Heart rate of the dog was measured after ouabain administration to dogs; type: functional, Canis lupus familiaris; outline: as §1
Canis familiaris [3] = organism: Canis familiaris; assay: Duration of the reversal of ouabain induced arrhythmia was measured; type: functional, Canis lupus familiaris; outline: as §1
Canis familiaris [4] = organism: Canis familiaris; assay: Concentration of ouabain required to induce arrhythmia in dogs; type: functional, Canis lupus familiaris; outline: as §1
Canis familiaris [5] = organism: Canis familiaris; assay: Concentration required to reverse ouabain induced arrhythmia in dogs; type: functional, Canis lupus familiaris; outline: as §1
Canis familiaris [6] = organism: Canis familiaris; assay: Number of dogs reverted ouabain induced arrhythmia; type: functional, Canis lupus familiaris; outline: as §1
Canis familiaris [7] = organism: Canis familiaris; assay: Number of dogs used ouabain induced arrhythmia; type: functional, Canis lupus familiaris; outline: as §1
Canis familiaris [8] = organism: Canis familiaris; assay: Number of dogs reverted in ouabain induced arrhythmia; type: functional, Canis lupus familiaris; outline: as §1
Canis familiaris [9] = organism: Canis familiaris; assay: Number of dogs used in ouabain induced arrhythmia; type: functional, Canis lupus familiaris; outline: as §1

SMILES: O[C@H](c1nccs1)[C@@H]1CC2CCN1CC2 (single isomer, unassigned)
- Activity (Cavia porcellus): 0.8

SMILES: O[C@H](c1ccncc1)[C@@H]1CC2CCN1CC2 (relative stereo)
- Activity (Cavia porcellus): 0.08

SMILES: O[C@H](c1ccccc1)[C@@H]1CC2CCN1CC2 (relative stereo)
- Activity (Cavia porcellus): 0.25

SMILES: COc1ccc(C(O)(c2ccc(OC)cc2)C2CC3CCN2CC3)cc1 (stereo not drawn)
- Heart rate (Canis familiaris [1]): 168 min⁻¹
- Heart rate (Canis familiaris [2]): 240 min⁻¹
- Duration of reversal (Canis familiaris [3]): 14 min
- Ouabain (Canis familiaris [4]): 60 µg/kg
- Dose (Canis familiaris [5]): 5 mg/kg
- No. of dogs reverted (Canis familiaris [6]): 1
- No. of dogs used (Canis familiaris [7]): 1
- Activity (Cavia porcellus): 0.54

SMILES: CC(C)NCC(O)COc1cccc2ccccc12 (stereo not drawn) [PROPRANOLOL]
- Heart rate (Canis familiaris [1]): 138 min⁻¹
- Heart rate (Canis familiaris [2]): 211 min⁻¹
- Duration of reversal (Canis familiaris [3]): 80 min
- Ouabain (Canis familiaris [4]): 72 µg/kg
- Dose (Canis familiaris [5]): 5 mg/kg
- No. of dogs reverted (Canis familiaris [6]): 5
- No. of dogs used (Canis familiaris [7]): 5

SMILES: Cc1ccc(C(O)(c2ccc(C)cc2)C2CC3CCN2CC3)cc1 (stereo in doubt; 21)
- Heart rate (Canis familiaris [1]): 134 min⁻¹
- Heart rate (Canis familiaris [2]): 220 min⁻¹
- Duration of reversal (Canis familiaris [3]): 85 min
- Ouabain (Canis familiaris [4]): 83 µg/kg
- Dose (Canis familiaris [5]): 11.7 mg/kg
- No. of dogs reverted (Canis familiaris [6]): 3
- No. of dogs used (Canis familiaris [7]): 3
- Activity (Cavia porcellus): 0.86

SMILES: O[C@H](c1ccco1)[C@@H]1CC2CCN1CC2 (relative stereo)
- Activity (Cavia porcellus): 0.09

SMILES: OC(c1ccccc1)(c1ccccc1)C1CC2CCN1CC2 (stereo not drawn)
- Heart rate (Canis familiaris [1]): 186 min⁻¹
- Heart rate (Canis familiaris [2]): 228 min⁻¹
- Duration of reversal (Canis familiaris [3]): >120 min
- Ouabain (Canis familiaris [4]): 70 µg/kg
- Dose (Canis familiaris [5]): 5 mg/kg
- No. of dogs reverted (Canis familiaris [6]): 2
- No. of dogs used (Canis familiaris [7]): 2
- Activity (Cavia porcellus): 0.85

SMILES: COc1ccc(Br)cc1C(O)(c1cc(Br)ccc1OC)C1CC2CCN1CC2 (stereo not drawn)
- Heart rate (Canis familiaris [1]): 162 min⁻¹
- Heart rate (Canis familiaris [2]): 210 min⁻¹
- Duration of reversal (Canis familiaris [3]): >120 min
- Ouabain (Canis familiaris [4]): 70 µg/kg
- Dose (Canis familiaris [5]): 10 mg/kg
- No. of dogs reverted (Canis familiaris [6]): 1
- No. of dogs used (Canis familiaris [7]): 1
- Activity (Cavia porcellus): 0.92

SMILES: Cc1ccc([C@@H](O)[C@@H]2CC3CCN2CC3)cc1 (relative stereo)
- Activity (Cavia porcellus): 0.23

SMILES: COc1ccc([C@](O)(c2cc(Br)ccc2OC)C2CC3CCN2CC3)cc1 (stereo partly drawn)
- Heart rate (Canis familiaris [1]): 160 min⁻¹
- Heart rate (Canis familiaris [2]): 180 min⁻¹
- Duration of reversal (Canis familiaris [3]): 0 min
- Ouabain (Canis familiaris [4]): 100 µg/kg
- Dose (Canis familiaris [5]): 15 mg/kg
- No. of dogs reverted (Canis familiaris [6]): 0
- No. of dogs used (Canis familiaris [7]): 1
- Activity (Cavia porcellus): 1.2

SMILES: OC(c1ccccc1)(c1nccs1)C1CC2CCN1CC2 (stereo not drawn)
- Heart rate (Canis familiaris [1]): 150 min⁻¹
- Heart rate (Canis familiaris [2]): 207 min⁻¹
- Duration of reversal (Canis familiaris [3]): >120 min
- Ouabain (Canis familiaris [4]): 75 µg/kg
- Dose (Canis familiaris [5]): 6.4 mg/kg
- No. of dogs reverted (Canis familiaris [6]): 1
- No. of dogs used (Canis familiaris [7]): 2
- Activity (Cavia porcellus): 0.25

SMILES: Cn1ccnc1[C@@H](O)[C@@H]1CC2CCN1CC2 (relative stereo)
- Activity (Cavia porcellus): 0.61

SMILES: CC(C)(C)[C@@H](O)[C@@H]1CC2CCN1CC2 (relative stereo)
- Activity (Cavia porcellus): 0.13

SMILES: C=C[C@H]1CN2CC[C@H]1C[C@@H]2[C@@H](O)c1ccnc2ccc(OC)cc12 [QUINIDINE]
- Heart rate (Canis familiaris [1]): 170 min⁻¹
- Heart rate (Canis familiaris [2]): 211 min⁻¹
- Duration of reversal (Canis familiaris [3]): 31 min
- Ouabain (Canis familiaris [4]): 59 µg/kg
- Dose (Canis familiaris [5]): 9 mg/kg
- No. of dogs reverted (Canis familiaris [6]): 10
- No. of dogs used (Canis familiaris [7]): 13
- Activity (Cavia porcellus): 1.15

SMILES: CCN(CC)CC(=O)Nc1c(C)cccc1C [LIDOCAINE]
- Heart rate (Canis familiaris [1]): 169 min⁻¹
- Heart rate (Canis familiaris [2]): 223 min⁻¹
- Duration of reversal (Canis familiaris [3]): 51 min
- Ouabain (Canis familiaris [4]): 74 µg/kg
- Dose (Canis familiaris [5]): 5 mg/kg
- No. of dogs reverted (Canis familiaris [6]): 5
- No. of dogs used (Canis familiaris [7]): 5
- Activity (Cavia porcellus): 0.66

SMILES: OC(c1ccco1)(c1ccco1)C1CC2CCN1CC2 (stereo not drawn)
- Heart rate (Canis familiaris [1]): 180 min⁻¹
- Heart rate (Canis familiaris [2]): 240 min⁻¹
- Duration of reversal (Canis familiaris [3]): >120 min
- Ouabain (Canis familiaris [4]): 70 µg/kg
- Dose (Canis familiaris [5]): 15 mg/kg
- No. of dogs reverted (Canis familiaris [6]): 1
- No. of dogs used (Canis familiaris [7]): 1
- Activity (Cavia porcellus): 0.27

SMILES: O[C@H](c1ccc(Cl)cc1)[C@@H]1CC2CCN1CC2 (relative stereo)
- Heart rate (Canis familiaris [1]): 160 min⁻¹
- Heart rate (Canis familiaris [2]): 222 min⁻¹
- Duration of reversal (Canis familiaris [3]): 0 min
- Ouabain (Canis familiaris [4]): 70 µg/kg
- Dose (Canis familiaris [5]): 15 mg/kg
- No. of dogs reverted (Canis familiaris [6]): 0
- No. of dogs used (Canis familiaris [7]): 1
- Activity (Cavia porcellus): 0.43

SMILES: O[C@@H](c1ccccc1)[C@@H]1CC2CCN1CC2 (relative stereo)
- Activity (Cavia porcellus): 0.18

SMILES: O[C@H](C1=C2C=CC=CC(=CC=C1)C2)[C@@H]1CC2CCN1CC2 (relative stereo)
- Heart rate (Canis familiaris [1]): 156 min⁻¹
- Heart rate (Canis familiaris [2]): 216 min⁻¹
- Duration of reversal (Canis familiaris [3]): >120 min
- Ouabain (Canis familiaris [4]): 70 µg/kg
- Dose (Canis familiaris [5]): 15 mg/kg
- No. of dogs reverted (Canis familiaris [8]): 1
- No. of dogs used (Canis familiaris [9]): 1
- Activity (Cavia porcellus): 0.99
